Assay results taken from ChEMBL document CHEMBL1121519, “Basic antiinflammatory compounds. N,N',N''-Trisubstituted guanidines” (J Med Chem, 1980).

Experiments:
[1] = Lethal dose in mice determined by Litchfield and Wilcoxon methods after peroral administration.; type: toxicity, organism-based; conditions: mouse, in vivo, po
Procedure, shortened: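 Median lethal dose found after oral dosing of mice, four mice per dose level, and calculated by the Litchfield–Wilcoxon method.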

[2] = target: Cyclooxygenase (Bos taurus) (UniProt O62664+O62698); assay: Inhibition of prostaglandin synthetase in bovine seminal vesicle microsomes using Beckman liquid scintillation counter at 10 e-5 M; conditions: Microsome
Rattus norvegicus = assay: Percent inhibition of carrageenan paw edema in rat, administered orally at a dose of one tenth of oral lethal dose in mice; type: functional
Procedure, shortened: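 1 h later, 0.1 mL of 1% carrageenan was injected into the right hind-paw plantar tissue. Paw swelling was measured by mercury-displacement plethysmometry 3 h after carrageenan, compared with controls.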

Compound | LD50 [1] | inhibition [2] | Inhibition (Rattus norvegicus)
CC(C)c1cc(N/C(=N/C2CCCCC2)Nc2nccs2)c2ccccc2n1 | > 1000 mg/kg | 0% | 36%
Cc1cc(N/C(=N/C23C[C@H]4C[C@@H](C2)C[C@@H](C3)C4)Nc2nccs2)c2ccccc2n1 | > 1000 mg/kg | 32% | 17%
CC(C)(C)/N=C(\Nc1nccs1)Nc1ccnc2cc(C(F)(F)F)ccc12 | > 1000 mg/kg | – | 32%
Cc1cc(NC(=N)NC(C)(C)C)c2ccccc2n1 | 100 mg/kg | 11.7% | 5%
CCC(C)(C)/N=C(\Nc1cccnc1)Nc1nccs1 | > 1000 mg/kg | 0% | 82%
CC(C)Cc1cc(N/C(=N/C2CCCCC2)Nc2nccs2)c2ccccc2n1 | > 1000 mg/kg | 11% | 40%
CC(C)(C)/N=C(\Nc1ccccn1)Nc1nccs1 | > 1000 mg/kg | 6.9% | 83%
CC(C)(C)/N=C(\Nc1ccc(Cl)cn1)Nc1nccs1 | > 1000 mg/kg | 1% | 31%
Cc1cc(N/C(=N/CC(C)C)Nc2nccs2)c2ccccc2n1 | 1000 mg/kg | 18% | 57%
COc1ccc2nccc(N/C(=N/C(C)(C)C)Nc3nccs3)c2c1 | > 1000 mg/kg | 12.7% | 42%
Cc1cc(N/C(=N/C2CCCCC2)Nc2nncs2)c2ccccc2n1 | 250 mg/kg | 15.1% | 40%
CCCc1cc(N/C(=N/C(C)(C)C)Nc2nccs2)c2ccccc2n1 | 600 mg/kg | 74.1% | 51%
CC(C)Cc1cc(N/C(=N/C(C)(C)C)Nc2nccs2)c2ccccc2n1 | 600 mg/kg | 20% | 33%
Cc1ccc2nccc(N/C(=N/C3CCCCC3)Nc3nccs3)c2c1 | > 1000 mg/kg | 7.2% | 12%
Cc1cc(N/C(=N/C2CCCCC2)Nc2ccccc2)c2ccccc2n1 | 300 mg/kg | 10% | 38%
Cc1cc(N/C(=N/C2CCCCCC2)Nc2nccs2)c2ccccc2n1 | > 1000 mg/kg | 34.8% | 19%
CC(C)(C)/N=C(/Nc1nccs1)Nc1cccc2ncccc12 | > 1000 mg/kg | 9% | 21%
CCc1cc(N/C(=N/C2CCCCC2)Nc2nccs2)c2ccccc2n1 | > 1000 mg/kg | 67% | 24%
Cc1cc(N/C(=N\C(C)C(C)(C)C)Nc2nccs2)c2ccccc2n1 (stereo not given) | > 1000 mg/kg | 4% | 36%
CC(C)(C)/N=C(\N)Nc1nccs1.O=C(O)/C=C\C(=O)O | 600 mg/kg | 29% | 54%
Cc1cc(N/C(=N/C(C)(C)C)NCCO)c2ccccc2n1 | 600 mg/kg | 2.8% | 40%
CC(C)(C)/N=C(/Nc1nccs1)Nc1nccc2ccccc12 | > 1000 mg/kg | 3.4% | 18%
Cc1cc(N/C(=N/C2CCCC(C)C2C)Nc2nccs2)c2ccccc2n1.Cl (stereo not given) | > 1000 mg/kg | 7% | 47%
Cc1cc(N/C(=N/C(C)(C)C)Nc2ccccc2)c2ccccc2n1 | 40 mg/kg | 43.9% | 34%
CCCCC(CC)C/N=C(/Nc1nccs1)Nc1cc(C)nc2ccccc12 (stereo not given) | > 1000 mg/kg | 2.1% | 28%
Cc1cc(N/C(=N\C(C)(C)C)Nc2nccs2)ccn1 | 250 mg/kg | 14.9% | 13%
Cc1ccc2cc(N/C(=N\C(C)(C)C)Nc3nccs3)ccc2n1 | > 1000 mg/kg | 3.7% | 43%

Compound | LD50 [1] | inhibition [2] | Inhibition (Rattus norvegicus)
Cc1c(Cl)cccc1N/C(=N\C(C)(C)C)Nc1nccs1 | > 1000 mg/kg | 9.5% | 17%
Cc1ccc2nc(C)cc(N/C(=N/C(C)(C)C)Nc3nccs3)c2c1 | > 1000 mg/kg | -7.5% | 42%
Cc1nc2ccccc2cc1N/C(=N\C(C)(C)C)Nc1nccs1 | > 1000 mg/kg | 2.3% | 24%
Cc1cc(N/C(=N\C(C)(C)CC(C)(C)C)Nc2nccs2)c2ccccc2n1 | > 1000 mg/kg | 49.3% | 25%
CC(C)(C)/N=C(/Nc1nccs1)Nc1cccc2cnccc12 | > 1000 mg/kg | -8.8% | 21%
Cc1cc(N/C(=N/CC2CCCCC2)Nc2nccs2)c2ccccc2n1 | > 1000 mg/kg | 21% | 50%
CC(C)CC(C)(C)/N=C(\Nc1ccncc1)Nc1nccs1 | 800 mg/kg | 1.1% | 22%
Cc1ccc2cccc(N/C(=N\C(C)(C)C)Nc3nccs3)c2n1 | > 1000 mg/kg | 7% | 4%
CCC(C)/N=C(/Nc1nccs1)Nc1cc(C)nc2ccccc12 (stereo not given) | 400 mg/kg | 10.5% | 57%
Cc1cc(N/C(=N/C2CCCCC2)Nc2nnc(S)s2)c2ccccc2n1 | > 1000 mg/kg | 7% | 36%
CC(C)(C)/N=C(\Nc1nccs1)Nc1ccnc2ccccc12 | > 1000 mg/kg | 23.8% | 29%
CC(C)(C)/N=C(/Nc1nccs1)Nc1cccc2c(O)cccc12 | > 1000 mg/kg | – | 22%
CCOC(=O)c1cnc(/N=C(\Nc2cc(C)nc3ccccc23)NC(C)(C)C)s1 | > 1000 mg/kg | 15.8% | 16%
COc1cc(N/C(=N\C(C)(C)C)Nc2nccs2)c2ncccc2c1 | > 1000 mg/kg | 5% | –
CCC(C)(C)/N=C(\Nc1ncccn1)Nc1nccs1 | > 1000 mg/kg | 27.5% | 20%
Cc1cc(N/C(=N/C(C)(C)C)Nc2nc(C)c(C)s2)c2ccccc2n1 | > 1000 mg/kg | 64.2% | 19%
Cc1cc(N/C(=N/C2CCCCC2)Nc2ccccn2)c2ccccc2n1 | > 1000 mg/kg | 0.4% | 23%
CCCc1cc(N/C(=N/C2CCCCC2)Nc2nccs2)c2ccccc2n1 | > 1000 mg/kg | 56% | 54%
c1ccc2c(N/C(=N/C3CCCCC3)Nc3nccs3)ccnc2c1 | > 1000 mg/kg | 21.2% | 46%
CC(C)(C)/N=C(/Nc1nccs1)Nc1cccc2cccnc12 | > 1000 mg/kg | 4.3% | 8%
CC(C)(C)/N=C(\Nc1ccc2ccccc2n1)Nc1nccs1 | > 1000 mg/kg | – | 32%
CC(C)(C)/N=C(\Nc1ccncc1)Nc1nccs1 | 300 mg/kg | – | 15%
Cc1cc(N/C(=N/C(C)(C)C)Nc2ccccn2)c2ccccc2n1 | > 1000 mg/kg | 30.1% | 36%
CC/N=C(/Nc1nccs1)Nc1cc(C)nc2ccccc12 | 100 mg/kg | 8% | 56%
Cc1cc(NC(=N)NC2CCCCC2)c2ccccc2n1 | > 1000 mg/kg | – | –
Cc1cc(N/C(=N/C(C)(C)C)Nc2cnccn2)c2ccccc2n1 | > 1000 mg/kg | – | –
